Screening results (PubChem)
NS3 helicase inh: HCV NS3 helicase inhibition; 290,000 compounds, 0.56% hits; NS3 helicase DNA unwinding, Cy5 molecular beacon fluorescence; inhibition, % at 10.9 µM; AID 1800;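 active = inhibition above the mean of all tested compounds plus 3 SD, set per campaign, cut at about 35% in these data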;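 note: 0% = DMSO wells and 100% = thioflavine S control wells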
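Assay system – hepatitis C virus NS3 helicase domain fragment enzyme · Buffer or medium – MOPS pH 6.5, MgCl2, DTT, Tween20, BSA · Reagent – Cy5/quencher beacon DNA duplex and ATP to start · Compound – single 10.9 µM dose · Timing – 1 h at 25 °C · Technique – Cy5 beacon fluorescence read at start and 1 h · Measure – % inhibition of unwinding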
EBNA-1 inhibitor: blocks EBNA-1 binding to DNA; 300,000 compounds, 0.34% hits; EBNA-1 DNA binding, fluorescence polarization; inhibition, % at 14.8 µM; in the data active = inhibition above about 28%
ZTA DNA inh: blocks Epstein-Barr virus ZTA, an EBNA-1 counter-screen; ZTA-DNA binding, fluorescence polarization; inhibition, % at 11 µM; 320,000 compounds, 0.15% hits; in the data active = inhibition above about 33%
Target sequence (P03206 whole entry, looked up): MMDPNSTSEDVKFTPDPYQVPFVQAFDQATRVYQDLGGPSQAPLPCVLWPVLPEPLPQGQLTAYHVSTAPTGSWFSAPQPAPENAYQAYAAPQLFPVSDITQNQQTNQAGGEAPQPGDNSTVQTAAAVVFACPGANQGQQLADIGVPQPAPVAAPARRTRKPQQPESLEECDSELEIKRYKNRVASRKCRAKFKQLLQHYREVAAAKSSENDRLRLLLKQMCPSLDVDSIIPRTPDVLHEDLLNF
HCV core dimer: HCV core protein dimerization inhibition; 300,000 compounds, 0.33% hits; TR-FRET GST/Flag-core106 dimerization, 1536-well; inhibition, % at 5 µM;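 active = inhibition above the mean of all tested compounds plus 3 SD, set per screening campaign, cut at about 45% in these data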
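assay system = GST-tagged and Flag-tagged HCV core protein residues 1-106 | controls = unlabelled core106 and no-GST-core106 wells | incubation = compound-protein-antibody incubation 4 h at 22.5 °C | probe or stimulus = Eu donor and XL665 acceptor anti-tag antibodies | read-out = % inhibition based on acceptor/donor emission ratio | signal = TR-FRET 671 and 617 nm emission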
An asterisk follows results filed as active; . = no result given; + = active, no number. This is a sample that favours compounds with a hit; in the whole collection about 1.2% have one here.

SMILES	NS3 helicase inh	EBNA-1 inhibitor	ZTA DNA inh	HCV core dimer
CC1(C)C(=O)Nc2ccccc2N1C(=O)COc1ccc(S(=O)(=O)N2CCOCC2)cc1Cl	-1	3	-2	65*
O=C1c2ccccc2-c2onc3c(N4CCN(CCO)CC4)cc(N4CCN(C(=O)c5ccco5)CC4)c1c23	-17	9	28	-51
Cc1ccc(-c2cc(C(F)F)n3ncc(C(=O)Nc4c(C)nn(Cc5ccccc5Cl)c4C)c3n2)cc1	6	4	15	46*
O=[N+]([O-])c1cc(Cl)ccc1NCCNc1ncc(C(F)(F)F)cc1Cl	-15	17	10	3
COc1ccc(C(=O)Nc2oc(-c3ccccc3)c(-c3ccccc3)c2C#N)cc1	-3	6	1	47*
COC(=O)CC1C(=O)NCCN1C(=O)CSc1nnnn1-c1ccc(OC)cc1 (stereo not drawn)	6	-2	-7	1
C#CCn1c(=NC(=O)c2ccc(S(=O)(=O)N3CCCc4ccccc43)cc2)sc2cc(S(N)(=O)=O)ccc21	7	16	14	52*
COc1ccccc1N1CCN(C(=O)c2cc(=O)c3c(C)cc(C)cc3o2)CC1	-1	-16	7	0
COc1cc(/C=C/C(=O)O)ccc1O	.	4	3	-2
O=C(O)CSc1cc(C(=O)c2ccccc2O)cn2c(=O)c3c(-c4ccccc4)csc3nc12	4	12	7	55*
CCN(CC(=O)Nc1c(F)cccc1F)C(=O)/C=C/c1ccc2ccccc2n1	.	15	12	75*
Cn1cccc1C(=O)NCC(c1ccco1)N1CCCCC1 (stereo not drawn)	.	2	12	-1
O=C(CSc1nnc(-c2ccco2)c(-c2ccco2)n1)Nc1ccccc1	24	1	20	51*
O=C(Nc1ccc(Cl)cc1)[C@@H]1[C@@H]2C(=O)N(c3cccc(F)c3)C(=O)[C@@H]2[C@H]2C=CC=NN21	21	4	14	20
CC(/C=N/NC(=O)c1cc(-c2ccc(Cl)cc2)nc2ccccc12)=C\c1ccco1	11	-22	-18	88*
CCOC(=O)C1=C(C)NC(C)=C(C(=O)OCC)C1C(=O)OCC(=O)N(C)C1CCS(=O)(=O)C1 (stereo not drawn)	2	4	-18	-1
O=c1c2c3c(sc2n(CCN2CCCCC2)c(=O)n1Cc1ccco1)CCCCC3	-9	9	-1	6
COc1ccc(CC(=O)Nc2ccc(S(=O)(=O)N3CCC(C)CC3)cc2)c(OC)c1	.	.	8	.
N#Cc1c(NC(=O)/C=C/C(=O)O)sc2c1CCN(Cc1ccccc1)C2	26	-4	-4	69*
CCOc1ccc(C2C(C#N)=C(N)N(c3sc4c(c3C#N)CCCC4)C3=C2C(=O)CCC3)cc1 (stereo not drawn)	2	12	-19	55*
O=C(COc1ccc(Br)cc1Br)NC(=S)N1CCCc2ccccc21	6	9	42*	-7
CCOC(=O)c1c(-c2ccc(C)o2)csc1NC(=O)CN1CCCCC1	-3	-11	-19	6
CCn1cc(C(=O)NCc2ccco2)c(=O)c2cc(F)c(N3CCN(C(=O)c4ccco4)CC3)cc21	1	6	12	56*
Cc1cc(S(=O)(=O)NCCCN2CCOCC2)ccc1Br	.	.	7	.
COc1ccc(Cl)cc1N(CC(=O)Nc1ccccc1C(=O)N1CCOCC1)S(C)(=O)=O	-3	9	3	-7
SMILES	NS3 helicase inh	EBNA-1 inhibitor	ZTA DNA inh	HCV core dimer
O=C(CCC(=O)c1cccs1)NCC(=O)Nc1ccc(F)c(F)c1F	7	-14	-42	-7
O=C(COC(=O)c1ccc2c(c1)C(=O)N(Cc1ccncc1)C2=O)Nc1ccccc1[N+](=O)[O-]	24	-2	-7	54*
CC(=O)Nc1ccc(NC(=O)c2cc(=O)c3ccc(C)cc3o2)cc1	-10	5	19	3
CC(C)(C)C(=O)Cn1ncc(Cl)c(Cl)c1=O	11	.	.	.
C/C=C\C=C/C(=O)Nc1cccc(C2=NOC3(C2)C[C@@H](C(N)=O)N(C(=O)COc2ccc(Cl)cc2)C3)c1 (stereo partly drawn)	.	1	4	25
O=C(Nc1nccs1)c1cc(-c2ccncc2)nc2ccccc12	13	-10	2	56*
O=C(c1ccccc1)[C@@H]1[C@@H]2C(=O)N(c3ccc(F)cc3)C(=O)[C@@H]2C2CCCN21 (stereo partly drawn)	6	-10	11	4
CCCC(C(=O)NC1CCCC1)N(Cc1ccccc1)C(=O)c1snc(C(N)=O)c1N (stereo not drawn)	3	22	-11	0
CCOC(=O)c1oc2ccccc2c1COC(=O)CNC(=O)c1cccc(C)c1	3	-5	-2	3
N=c1c(C(=O)NCc2ccco2)cc2c(=O)n3ccccc3nc2n1Cc1ccccc1	11	4	-12	65*
COc1ccc(OCc2nc(-c3ccc(F)c(F)c3)cs2)cc1	-3	-4	-5	2
O=C(COC(=O)CCc1ccccc1)Nc1ccc(F)cc1Cl	11	-10	-19	-5
Cc1ncc(CO)c2c1Oc1nc(-c3ccccc3F)nc(SCC(=O)N(C)c3ccccc3)c1C2	4	-11	-4	53*
O=C(CSc1nccc(=O)[nH]1)N1N=C2/C(=C/c3ccco3)CCCC2C1c1ccco1 (stereo not drawn)	23	-12	-11	22
CC(OC(=O)c1ccc2c(c1)C(=O)N(Cc1ccncc1)C2=O)C(=O)Nc1cccc(Cl)c1Cl (stereo not drawn)	-4	12	7	14
CCC(=O)Nc1ccc(NC(=S)NC(=O)/C=C/c2ccco2)cc1	8	-7	-1	8
Nc1ccc(O)c(-c2nc3ccccc3s2)c1	16	-4	-3	82*
CC1Cc2ccccc2N1C(=O)CSc1nncs1 (stereo not drawn)	.	.	5	.
c1coc(-c2ccnc3nc(-n4cccc4)nn23)c1	14	2	-12	56*
COc1ccc(NC(=O)CN(C)C(=O)/C=C/c2cn(-c3ccccc3)nc2-c2cccs2)cc1	.	1	22	6
O=S(=O)(c1ccc2ccccc2c1)N1CCOCC1	-7	-11	1	-2
Cc1ccc(C(=O)Nc2cccc(NC(=O)c3cccs3)c2)c(C)c1	1	-15	-4	-5
COc1ccc2oc(C(=O)Nc3ccc(N4CCOCC4)cc3)c(C)c2c1	.	2	-8	86*
